Test [1] concerns the target T1, Signal transducer and activator of transcription 3 (Homo sapiens, UniProt P40763). Briefly: Inhibition of C-terminal 6His-tagged recombinant human STAT3 (127 to 711 residues) DNA-binding activity transfected in v-Src transformed mouse NIH3T3 cell nuclear extract preincubated for 10 mins followed by addition of radiolabeled hSIE and measured after 30 mins by EMSA analysis. The test is classed as subcellular, Nucleus.

Test [2] addresses T1, Signal transducer and activator of transcription 3. In words: Inhibition of C-terminal 6His-tagged recombinant human STAT3 (127 to 711 residues) DNA-binding activity transfected in v-Src transformed mouse NIH3T3 cell nuclear extract preincubated for 60 mins followed by addition of radiolabeled hSIE and measured after 30 mins by EMSA analysis. In kind it is subcellular, Nucleus.

Test [3] shares this target. In words: Inhibition of recombinant wild type tyrosine phosphorylated C-terminal 6His tagged human STAT3 (127 to 711 residues) DNA-binding activity transfected in v-Src transformed mouse NIH3T3 cell nuclear extract preincubated for 30 mins followed by addition of radiolabeled hSIE and measured after 30 mins by EMSA analysis. In kind it is subcellular, Nucleus.
Test [4] concerns the target Signal transducer and activator of transcription 3 (Homo sapiens, UniProt P40763, C328A). In words: Inhibition of recombinant wild type tyrosine phosphorylated C-terminal 6His tagged human STAT3 C328A mutant (127 to 711 residues) DNA-binding activity transfected in v-Src transformed mouse NIH3T3 cell nuclear extract preincubated for 30 mins followed by addition of radiolabeled hSIE and measured after 30 mins by EMSA analysis. In kind it is subcellular, Nucleus.

Test [5] addresses Signal transducer and activator of transcription 3 (Homo sapiens, UniProt P40763, C542S). Briefly: Inhibition of recombinant wild type tyrosine phosphorylated C-terminal 6His tagged human STAT3 C542S mutant (127 to 711 residues) DNA-binding activity transfected in v-Src transformed mouse NIH3T3 cell nuclear extract preincubated for 30 mins followed by addition of radiolabeled hSIE and measured after 30 mins by EMSA analysis. In kind it is subcellular, Nucleus.

The target of test [6] is T1, Signal transducer and activator of transcription 3. In words: Displacement of 5-carboxyfluorescein GpYLPQTV-NH2 probe from C-terminal 6His-tagged recombinant human STAT3 (127 to 711 residues) SH2 domain extracted from Escherichia coli BL21 (DE3) assessed as inhibition of dimerization preincubated for 10 mins followed by probe addition and measured after 30 mins by fluorescence polarization assay.

For test [7] the target is unchanged. Briefly: Displacement of 5-carboxyfluorescein GpYLPQTV-NH2 probe from C-terminal 6His-tagged recombinant human STAT3 (127 to 711 residues) SH2 domain extracted from Escherichia coli BL21 (DE3) assessed as inhibition of dimerization preincubated for 30 mins followed by probe addition and measured after 30 mins by fluorescence polarization assay.
For test [8] the target is unchanged. In words: Displacement of 5-carboxyfluorescein GpYLPQTV-NH2 probe from C-terminal 6His-tagged recombinant human STAT3 (127 to 711 residues) SH2 domain extracted from Escherichia coli BL21 (DE3) assessed as inhibition of dimerization preincubated for 60 mins followed by probe addition and measured after 30 mins by fluorescence polarization assay.
In test [9] the test system is PANC-1. Briefly: Inhibition of STAT3/EGFR protein-protein interaction in human PANC-1 cells at 3 uM incubated for 8 hrs by immunoblotting analysis. The test is classed as cell-based. Summed up: (§1)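 Panc-1 pancreatic cancer cells treated 8 h; whole-cell lysates prepared, EGFR, gp130, Src or JAK2 immunoprecipitated and immunoblotted for Stat3; control cells given 0.1% DMSO; 2 independent determinations.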

Test [10] concerns PANC-1. Briefly: Inhibition of STAT3/gp130 protein-protein interaction in human PANC-1 cells at 3 uM incubated for 8 hrs by immunoblotting analysis. In kind it is cell-based. Summed up:
as §1

Test [11] concerns the target JAK2-STAT3 (Homo sapiens) (UniProt O60674+P40763). In words: Inhibition of STAT3/JAK2 protein-protein interaction in human PANC-1 cells at 3 uM incubated for 8 hrs by immunoblotting analysis. In kind it is cell-based.
Test [12] deals with PANC-1. In words: Inhibition of STAT3/Src protein-protein interaction in human PANC-1 cells at 3 uM incubated for 8 hrs by immunoblotting analysis. In kind it is cell-based. The gist of the method: as §1

The source made the active and inactive calls. The rule behind the calls is not given here. Where a SMILES comes first, the peptide text is derived from it. [ ]: non-standard residue; d: D form. pY = N[C@@H](Cc1ccc(OP(=O)(O)O)cc1)C(=O)O

T1 sequence (P40763 whole entry, the tested form may be a part): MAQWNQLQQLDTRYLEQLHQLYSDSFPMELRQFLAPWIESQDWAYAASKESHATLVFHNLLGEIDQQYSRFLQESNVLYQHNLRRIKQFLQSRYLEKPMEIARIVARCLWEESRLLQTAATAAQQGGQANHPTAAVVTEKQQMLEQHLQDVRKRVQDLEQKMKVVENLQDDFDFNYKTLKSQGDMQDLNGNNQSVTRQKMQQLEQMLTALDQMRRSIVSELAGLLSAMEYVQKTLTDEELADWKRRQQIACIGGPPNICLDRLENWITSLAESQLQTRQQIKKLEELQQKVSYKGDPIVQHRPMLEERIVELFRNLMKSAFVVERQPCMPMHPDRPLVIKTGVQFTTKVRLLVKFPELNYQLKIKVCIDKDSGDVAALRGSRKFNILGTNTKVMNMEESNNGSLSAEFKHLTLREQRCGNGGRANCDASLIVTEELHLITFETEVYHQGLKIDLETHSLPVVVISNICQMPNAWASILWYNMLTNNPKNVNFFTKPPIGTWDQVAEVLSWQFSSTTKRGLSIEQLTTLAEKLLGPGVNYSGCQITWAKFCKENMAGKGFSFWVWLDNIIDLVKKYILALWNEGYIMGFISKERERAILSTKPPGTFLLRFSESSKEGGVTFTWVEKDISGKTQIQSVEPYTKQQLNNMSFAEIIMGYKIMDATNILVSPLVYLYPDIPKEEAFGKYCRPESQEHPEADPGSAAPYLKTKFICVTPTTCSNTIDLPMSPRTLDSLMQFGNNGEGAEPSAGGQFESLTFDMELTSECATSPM
Signal transducer and activator of transcription 3 (Homo sapiens, UniProt P40763, C542S), sequence (P40763 2-770 C542S limits assumed): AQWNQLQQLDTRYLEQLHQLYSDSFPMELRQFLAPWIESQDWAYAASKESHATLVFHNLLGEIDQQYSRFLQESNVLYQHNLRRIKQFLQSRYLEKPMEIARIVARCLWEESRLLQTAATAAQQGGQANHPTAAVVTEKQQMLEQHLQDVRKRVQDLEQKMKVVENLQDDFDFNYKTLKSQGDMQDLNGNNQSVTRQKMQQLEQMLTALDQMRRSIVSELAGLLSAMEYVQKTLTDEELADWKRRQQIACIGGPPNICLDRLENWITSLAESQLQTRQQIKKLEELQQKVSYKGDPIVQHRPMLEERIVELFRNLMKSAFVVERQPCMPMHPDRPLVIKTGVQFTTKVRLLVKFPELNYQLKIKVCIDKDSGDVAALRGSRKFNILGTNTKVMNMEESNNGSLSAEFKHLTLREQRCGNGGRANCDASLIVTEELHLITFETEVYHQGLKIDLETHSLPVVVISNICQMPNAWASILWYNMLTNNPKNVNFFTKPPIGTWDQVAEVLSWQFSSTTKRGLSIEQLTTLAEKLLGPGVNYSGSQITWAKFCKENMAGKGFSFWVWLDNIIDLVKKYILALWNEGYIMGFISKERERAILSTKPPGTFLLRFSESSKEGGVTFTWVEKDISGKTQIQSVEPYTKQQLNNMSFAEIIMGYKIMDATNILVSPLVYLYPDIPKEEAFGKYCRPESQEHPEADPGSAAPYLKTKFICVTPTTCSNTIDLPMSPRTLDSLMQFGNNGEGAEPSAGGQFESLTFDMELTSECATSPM
Signal transducer and activator of transcription 3 (Homo sapiens, UniProt P40763, C328A), sequence (P40763 2-770 C328A limits assumed): as the sequence (P40763 2-770 C542S limits assumed) above, with C327A, S541C counted along it

In the case of `O=C([C@H]1CCN1S(=O)(=O)c1c(F)c(F)c(F)c(F)c1F)N(Cc1ccc(C2CCCCC2)cn1)c1ccc2c(=O)[nH]ncc2c1`, the IC50 in [1] was 1.5 µM; in test [2] it was 0.38 µM; in test [3], 4.8 µM; in test [4] it was 8.8 µM; in test [5], 5.5 µM; in [6], above 600 µM. In addition, the IC50 in [7] and in test [8] was above 600 µM each time. In addition, the inhibition entry in [9], in [10] and in [11] was “Active” in each case. Moreover, the inhibition result in test [12] was “inactive”.
For the molecule `O=C(O)c1ccc(N(Cc2cnc(C3CCCCC3)cn2)C(=O)[C@H]2CCN2S(=O)(=O)c2c(F)c(F)c(Cl)c(F)c2F)cc1O`, the IC50 was found to be 190 µM in test [6], 186 µM in test [7] and 181 µM in [8].
Taken in the same sequence, the figures for `Cc1ccc(S(=O)(=O)N2CC[C@@H]2C(=O)N(Cc2ccc(C3CCCCC3)cn2)c2ccc(C(=O)O)c(O)c2)cc1` were 86.4 µM, 83.6 µM and 82.5 µM.
In the case of `CC(C)C[C@H](NC(=O)[C@H](Cc1ccc(OP(=O)(O)O)cc1)NC(=O)CN)C(=O)N1CCC[C@H]1C(=O)N[C@@H](CCC(N)=O)C(=O)N[C@H](C(=O)N[C@H](C(=O)O)C(C)C)[C@@H](C)O` (H-G[pY]LPQTV-OH), the IC50 is 0.29 µM in test [6], 0.22 µM in [7] and 0.19 µM in test [8].
Consider `CN(CC(=O)N(Cc1ccc(C2CCCCC2)cc1)c1ccc(C(=O)O)c(O)c1)S(=O)(=O)c1c(F)c(F)c(Cl)c(F)c1F`, for which the half-maximal inhibitory concentration (IC50) is 48.4 µM in [6], 41.4 µM in [7] and 35.5 µM in [8].

These data come from ChEMBL document CHEMBL5579791, “Azetidine ring, salicylic acid, and salicylic acid bioisosteres as determinants of the binding characteristics of novel potent compounds to Stat3” (Bioorg Med Chem Lett, 2024).
